ChEMBL document CHEMBL4024748, “Development of Potent Type I Protein Arginine Methyltransferase (PRMT) Inhibitors of Leukemia Cell Proliferation” (J Med Chem, 2017)
Blank lines part the entries; values can stand above or below the molecule they belong to. Calls of active or inactive are those of the source. The calls are words filed in the database; no cut-off is given here.

How the values were obtained:
[1] = target: Protein arginine N-methyltransferase 1 (Rattus norvegicus, UniProt Q63009); assay: Inhibition of rat His-tagged PRMT1 (11 to 353 residues) expressed in Escherichia coli BL21(DE3) using biotinylated H4 peptide (1 to 21 residues) as substrate preincubated for 15 mins followed by substrate addition measured after 60 mins in presence of [3H]SAM by microbeta counting method
Method in brief: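 Radiometric assay in modified Tris buffer. His6-rPRMT1(11–353) preincubated with compound 15 min at RT, then substrate and [3H]-SAM added. Reaction 60 min at RT, stopped with cold stop solution, transferred to Flashplate for 60 min, washed with water/0.1% Tween-20, counted on Microbeta. IC50 from curve fit.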

[2] = target: Protein arginine N-methyltransferase 1 (Rattus norvegicus) (UniProt Q63009); assay: Inhibition of rat His-tagged PRMT1 (11 to 353 residues) expressed in Escherichia coli BL21(DE3) at 100 uM using biotinylated H4 peptide (1 to 21 residues) as substrate by TR-FRET assay
Method in brief: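 Single-point screen at 100 µM. His6-rPRMT1(11–353) expressed in E. coli BL21(DE3) and purified by Ni affinity then gel filtration. Biotinylated H4(1–21) methylated, then product detected with Eu-labelled anti-H4R3me2a antibody plus ULight-streptavidin by TR-FRET. Percent inhibition read.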

[3] = target: Protein arginine N-methyltransferase 1 (Rattus norvegicus) (UniProt Q63009); assay: Binding affinity to rat His-tagged PRMT1 (11 to 353 residues) expressed in Escherichia coli BL21(DE3) at 200 uM by 1D 1H CPMG-NMR spectroscopic method
Method in brief: (§1)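 Rat PRMT1 (11–353), N-His6, expressed in E. coli BL21(DE3) with 0.4 mM IPTG at 16°C. Purified by Ni affinity and Superdex200. NMR used 5 µM PRMT1 in phosphate buffer pH 7.4 (20 mM NaH2PO4, 20 mM Na2HPO4, 100 mM NaCl) in D2O. Ligand at 200 µM in 5% DMSO-d6. CPMG run with 5, 2 and 1 µM PRMT1, plus STD.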

[4] = target: Protein arginine N-methyltransferase 1 (Rattus norvegicus) (UniProt Q63009); assay: Binding affinity to rat His-tagged PRMT1 (11 to 353 residues) expressed in Escherichia coli BL21(DE3) at 200 uM by STD-NMR spectroscopic method; method in brief: as §1
MV4-11 [5] = assay: Cytotoxicity against human MV4-11 cells assessed as decrease in cell viability at 6.25 to 12.5 uM after 96 hrs by Cell-Titer Glo assay; format: functional, cell-based
Method in brief: (§2)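 Cells kept at 37°C, 5% CO2, exposed to compound or DMSO control for 96 h. Viability read by CellTiter-Glo luminescence after 2 min shaking to lyse and 10 min at room temperature. Triplicate wells, normalised to control cells. For long-term growth, log-phase seeding densities; cells counted and replated to the starting density with fresh compound on days 4 and 8.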

[6] = target: Protein arginine N-methyltransferase 1 (Homo sapiens) (UniProt Q99873); assay: Inhibition of PRMT1 in human MV411 cells assessed as reduction in arginine methylation after 48 hrs by Western blot analysis; format: cell-based
Method in brief: (§3)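 MV4-11 cells treated with compound for 48 h. ADMA, SDMA and H4R3me2a read by western blot. Blots blocked in 5% nonfat milk in PBST, primary antibodies overnight at 4°C, HRP anti-rabbit secondary at 1:10000 for 1 h.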

MV4-11 [7] = assay: Cell cycle arrest in human MV4-11 cells assessed as accumulation at G1 phase at 1.67 to 15 uM after 72 hrs by propidium iodide staining-based flow cytometry; format: functional
Method in brief: (§4)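 MV4-11 cells in 6-well plates with compound or DMSO control, harvested at 72 h. Fixed overnight in 70% ethanol at 4°C, washed with PBS, stained 30 min at room temperature with propidium iodide/RNase buffer, analysed by flow cytometry. Mean ± SD of three replicates.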

MV4-11 [8] = assay: Induction of apoptosis in human MV4-11 cells up to 15 uM after 96 hrs by annexin V-FITC/propidium iodide staining-based flow cytometric method; format: functional, cell-based
Method in brief: (§5)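 MV4-11 cells in 6-well plates with compound or DMSO control, harvested at 96 h. Stained with an Annexin V-FITC apoptosis detection kit and analysed by flow cytometry. Mean ± SD of three replicates.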

MV4-11 [9] = assay: Downregulation of HOXA9 mRNA levels in human MV4-11 cells up to 15 uM by qRT-PCR analysis; format: functional, cell-based
Method in brief: (§6)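 MV4-11 cells treated with compound. mRNA measured by SYBR Green qRT-PCR with B2M as internal control. Fold change from ΔΔCt. Samples run in triplicate, mean ± SD.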

MV4-11 [10] = assay: Downregulation of HOXA10 mRNA levels in human MV4-11 cells up to 15 uM by qRT-PCR analysis; format: functional, cell-based; method in brief: as §6
MV4-11 [11] = assay: Downregulation of MEIS1 mRNA levels in human MV4-11 cells up to 15 uM by qRT-PCR analysis; format: functional, cell-based; method in brief: as §6
KOPN-8 = assay: Cytotoxicity against human KOPN8 cells assessed as decrease in cell viability after 96 hrs by Cell-Titer Glo assay; format: functional, cell-based; method in brief: as §2
KMS-11 = assay: Cytotoxicity against human KMS11 cells assessed as decrease in cell viability after 96 hrs by Cell-Titer Glo assay; format: functional, cell-based; method in brief: as §2
THP-1 = assay: Cytotoxicity against human THP1 cells assessed as decrease in cell viability after 96 hrs by Cell-Titer Glo assay; format: functional, cell-based; method in brief: as §2
RS4-11 = assay: Cytotoxicity against human RS4:11 cells assessed as decrease in cell viability after 96 hrs by Cell-Titer Glo assay; format: functional, cell-based; method in brief: as §2
RCH-ACV = assay: Cytotoxicity against human RCH-ACV cells assessed as decrease in cell viability after 96 hrs by Cell-Titer Glo assay; format: functional, cell-based; method in brief: as §2
REH = assay: Cytotoxicity against human REH cells assessed as decrease in cell viability after 96 hrs by Cell-Titer Glo assay; format: functional, cell-based; method in brief: as §2
U-937 = assay: Cytotoxicity against human U937 cells assessed as decrease in cell viability after 96 hrs by Cell-Titer Glo assay; format: functional, cell-based; method in brief: as §2
MRC5 = assay: Cytotoxicity against human MRC5 cells assessed as decrease in cell viability at 6.25 to 25 uM after 96 hrs by Cell-Titer Glo assay; format: cell-based; details: mrc5, 96 h
Method in brief: (§7)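 Normal HUV-EC-C, MRC-5 and RCTEC cells at 37°C, 5% CO2, given compound or DMSO control for 96 h. Viability by CellTiter-Glo luminescence after 2 min shaking and 10 min at room temperature. Triplicate wells, normalised to control cells.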

[12] = Cytotoxicity against human RCTEC cells assessed as decrease in cell viability at 6.25 to 25 uM after 96 hrs by Cell-Titer Glo assay; format: cell-based; method in brief: as §7
[13] = Cytotoxicity against human HUV-EC-C cells assessed as decrease in cell viability at 6.25 to 25 uM after 96 hrs by Cell-Titer Glo assay; format: cell-based; method in brief: as §7
MV4-11 [14] = assay: Antiproliferative activity against human MV4-11 cells assessed as decrease in cell viability at 0.1 to 1000 uM by Cell-Titer Glo assay; format: functional, cell-based; details: TDE = time-dependent effect; method in brief: as §2
MV4-11 [15] = assay: Antiproliferative activity against human MV4-11 cells assessed as decrease in cell viability measured at day 12 by Cell-Titer Glo assay; format: functional, cell-based; details: MV4-11, 288 h; method in brief: as §2
[16] = target: Protein arginine N-methyltransferase 1 (Homo sapiens) (UniProt Q99873); assay: Inhibition of PRMT1 in human MV411 cells assessed as reduction in ADMA levels after 48 hrs by Western blot analysis; format: cell-based; method in brief: as §3
[17] = target: Protein arginine N-methyltransferase 1 (Homo sapiens) (UniProt Q99873); assay: Inhibition of PRMT1 in human MV411 cells assessed as increase in SDMA levels after 48 hrs by Western blot analysis; format: cell-based; method in brief: as §3
MV4-11 [18] = assay: Cell cycle arrest in human MV4-11 cells assessed as accumulation at G1 phase after 72 hrs by propidium iodide staining-based flow cytometry; format: functional; method in brief: as §4
MV4-11 [19] = assay: Induction of apoptosis in human MV4-11 cells after 96 hrs by annexin V-FITC/propidium iodide staining-based flow cytometric method; format: functional, cell-based; method in brief: as §5
MV4-11 [20] = assay: Downregulation of HOXA9 mRNA levels in human MV4-11 cells by qRT-PCR analysis; format: functional, cell-based; method in brief: as §6
MV4-11 [21] = assay: Downregulation of HOXA10 mRNA levels in human MV4-11 cells by qRT-PCR analysis; format: functional, cell-based; method in brief: as §6
MV4-11 [22] = assay: Downregulation of MEIS1 mRNA levels in human MV4-11 cells by qRT-PCR analysis; format: functional, cell-based; method in brief: as §6
MV4-11 [23] = assay: Upregulation of MNDA mRNA levels in human MV4-11 cells by qRT-PCR analysis; format: functional, cell-based
Method in brief: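 Treated MV4-11 cells analysed by SYBR Green qRT-PCR, with B2M as internal control. Fold change calculated by the ΔΔCt method. Samples run in triplicate and reported as mean ± SD.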

[24] = target: Protein arginine N-methyltransferase 1 (Homo sapiens) (UniProt Q99873); assay: Inhibition of PRMT1 in human MV411 cells assessed as reduction in H4R3me2a levels after 48 hrs by Western blot analysis; format: cell-based; method in brief: as §3

Protein arginine N-methyltransferase 1, sequence (Q63009 whole entry, the tested form may be a part): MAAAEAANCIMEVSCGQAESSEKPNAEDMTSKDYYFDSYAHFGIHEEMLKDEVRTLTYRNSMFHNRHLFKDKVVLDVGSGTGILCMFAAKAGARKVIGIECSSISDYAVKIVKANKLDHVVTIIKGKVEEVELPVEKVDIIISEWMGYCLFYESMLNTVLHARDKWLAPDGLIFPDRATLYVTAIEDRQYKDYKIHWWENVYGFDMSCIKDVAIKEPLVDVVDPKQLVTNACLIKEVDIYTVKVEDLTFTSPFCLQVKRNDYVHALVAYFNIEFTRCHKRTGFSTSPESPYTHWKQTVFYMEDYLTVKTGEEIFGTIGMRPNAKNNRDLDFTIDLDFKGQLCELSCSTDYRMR
Protein arginine N-methyltransferase 1 (Rattus norvegicus), sequence (Q63009 whole entry, looked up, the tested form may be a part): as the sequence (Q63009 whole entry, the tested form may be a part) above
Protein arginine N-methyltransferase 1 (Homo sapiens), sequence (Q99873 whole entry, looked up): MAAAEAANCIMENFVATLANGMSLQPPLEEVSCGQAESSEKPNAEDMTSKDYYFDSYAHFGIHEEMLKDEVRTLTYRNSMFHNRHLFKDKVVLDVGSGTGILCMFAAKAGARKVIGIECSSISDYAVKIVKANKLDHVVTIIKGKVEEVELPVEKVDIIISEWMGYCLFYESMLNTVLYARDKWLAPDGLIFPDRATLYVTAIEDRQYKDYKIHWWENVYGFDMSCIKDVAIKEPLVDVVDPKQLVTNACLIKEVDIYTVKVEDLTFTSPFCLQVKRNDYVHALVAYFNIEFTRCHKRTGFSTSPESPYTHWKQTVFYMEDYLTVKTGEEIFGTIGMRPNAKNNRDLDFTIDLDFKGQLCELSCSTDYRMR

Compound: C=CCOc1ccc(CNCCc2ccc(S(N)(=O)=O)cc2)cc1
IC50 [1]: 85 µM | inhibition [2]: > 80%

Compound: c1ccc(COc2cccc(CNCC3CCNCC3)c2)cc1
IC50 [1]: 147 µM | inhibition [2]: > 80%

Compound: CN(C)CCN(C)Cc1ccccc1Sc1cccc2ccccc12
IC50 [1]: 3 µM | inhibition [2]: > 80% | Activity [3]: Active | Activity [4]: Active

Compound: COc1ccc(N(C(=O)C2CCCCC2)S(=O)(=O)c2ccccc2)cc1
inhibition [2]: > 80%

Compound: CCCNCc1cc(Br)cc(Br)c1OC
inhibition [2]: > 80%

Compound: Cc1ccc(-c2cc(CC(=O)c3c(O)cc(O)cc3O)n[nH]2)cc1
IC50 [1]: 49 µM | inhibition [2]: > 80%

Compound: CNCCN(C)Cc1ccccc1Sc1ccccc1Cl
IC50 [1]: 0.006 µM | Activity [3]: Active | Activity [4]: Active | Activity (KOPN-8): Dose-dependent effect | Activity (KMS-11): Dose-dependent effect | Activity (THP-1): Dose-dependent effect | Activity (RS4-11): Dose-dependent effect | Activity (RCH-ACV): Dose-dependent effect | Activity (REH): Dose-dependent effect | Activity (U-937): Dose-dependent effect | Activity (MV4-11 [5]): Active | Activity (MRC5): Non-Toxic | Activity [12]: Non-Toxic | Activity [13]: Non-Toxic | Activity (MV4-11 [14]): Tde | IC50 (MV4-11 [15]): 1.08 µM | inhibition [16]: Dose-dependent effect | inhibition [17]: Dose-dependent effect | Activity (MV4-11 [18]): Dose-dependent effect | Activity (MV4-11 [19]): Dose-dependent effect | Activity (MV4-11 [20]): Dose-dependent effect | Activity (MV4-11 [21]): Dose-dependent effect | Activity (MV4-11 [22]): Dose-dependent effect | Activity (MV4-11 [23]): Active | inhibition [24]: Dose-dependent effect

Compound: CCOC(=O)c1c2c3ccccc3c3ccccc3c2cc2[n+]1CCc1ccccc1-2
IC50 [1]: 53 µM | inhibition [2]: > 80%

More lines, main results first:

IC50 [1]: 45 µM
Compound: CN(C)CCNCc1ccccc1Sc1ccccc1F

IC50 [1]: > 50 µM
Compound: CN(C)CCNC(=O)c1ccccc1Sc1ccccc1Cl

IC50 [1]: 3.6 µM
Compound: CN(C)CCN(C)Cc1ccccc1Sc1ccccc1

IC50 [1]: 34 µM
Compound: CN(C)CCNCc1ccccc1Sc1cccc2ccccc12

IC50 [1]: > 200 µM
Compound: CN(C)CCNC(=O)c1ccccc1Sc1ccccc1F

IC50 [1]: > 50 µM | inhibition [6]: inactive
Compound: CN(C)CCNCc1ccccc1Sc1ccccc1
Activity (MV4-11 [5]): inactive | Activity (MV4-11 [7]): inactive | Activity (MV4-11 [8]): inactive | Activity (MV4-11 [9]): inactive | Activity (MV4-11 [10]): inactive | Activity (MV4-11 [11]): inactive

IC50 [1]: > 200 µM
Compound: CN(C)CCNC(=O)c1ccccc1Sc1cccc2ccccc12

IC50 [1]: 0.39 µM
Compound: CN(C)CCN(C)Cc1ccccc1Sc1ccccc1Cl

IC50 [1]: > 50 µM
Compound: CN(C)CCNC(=O)c1ccccc1Sc1ccccc1

IC50 [1]: 54 µM
Compound: CN(C)CCNCc1ccccc1Sc1ccccc1Cl

IC50 [1]: 0.71 µM
Compound: CN(C)CCN(C)Cc1ccccc1Sc1ccccc1F
